Measured values taken from ChEMBL document CHEMBL5678818, “Discovery of potent SOS1 inhibitors that block RAS activation via disruption of the RAS-SOS1 interaction” (Proc Natl Acad Sci U S A, 2019).
Activity calls are given as the source filed them. The calls are words filed in the database; no cut-off is given here.

Key:
[1] = tested on: SOS1-KRAS (Homo sapiens), Q07889+P01116 [G12C]; test: Binding affinity to N-terminal GST-tagged recombinant human KRAS G12C mutant (1 to 169 residues) expressed in Escherichia coli/N-terminal His10-tagged wild-type recombinant human SOS1 catalytic domain (564 to 1049 residues) expressed in Escherichia coli at 200 uM by STD-NMR analysis
[2] = tested on: GTPase KRas (Homo sapiens), P01116 [G12C]; test: Binding affinity to N-terminal GST-tagged recombinant human KRAS G12C mutant (1 to 169 residues) expressed in Escherichia coli at 200 uM by STD-NMR analysis
[3] = biological target: T1, Son of sevenless homolog 1 (Homo sapiens) (UniProt Q07889); test: Binding affinity to N-terminal His10-tagged wild-type recombinant human SOS1 catalytic domain (564 to 1049 residues) expressed in Escherichia coli at 200 uM by STD-NMR analysis
T1 sequence (whole entry): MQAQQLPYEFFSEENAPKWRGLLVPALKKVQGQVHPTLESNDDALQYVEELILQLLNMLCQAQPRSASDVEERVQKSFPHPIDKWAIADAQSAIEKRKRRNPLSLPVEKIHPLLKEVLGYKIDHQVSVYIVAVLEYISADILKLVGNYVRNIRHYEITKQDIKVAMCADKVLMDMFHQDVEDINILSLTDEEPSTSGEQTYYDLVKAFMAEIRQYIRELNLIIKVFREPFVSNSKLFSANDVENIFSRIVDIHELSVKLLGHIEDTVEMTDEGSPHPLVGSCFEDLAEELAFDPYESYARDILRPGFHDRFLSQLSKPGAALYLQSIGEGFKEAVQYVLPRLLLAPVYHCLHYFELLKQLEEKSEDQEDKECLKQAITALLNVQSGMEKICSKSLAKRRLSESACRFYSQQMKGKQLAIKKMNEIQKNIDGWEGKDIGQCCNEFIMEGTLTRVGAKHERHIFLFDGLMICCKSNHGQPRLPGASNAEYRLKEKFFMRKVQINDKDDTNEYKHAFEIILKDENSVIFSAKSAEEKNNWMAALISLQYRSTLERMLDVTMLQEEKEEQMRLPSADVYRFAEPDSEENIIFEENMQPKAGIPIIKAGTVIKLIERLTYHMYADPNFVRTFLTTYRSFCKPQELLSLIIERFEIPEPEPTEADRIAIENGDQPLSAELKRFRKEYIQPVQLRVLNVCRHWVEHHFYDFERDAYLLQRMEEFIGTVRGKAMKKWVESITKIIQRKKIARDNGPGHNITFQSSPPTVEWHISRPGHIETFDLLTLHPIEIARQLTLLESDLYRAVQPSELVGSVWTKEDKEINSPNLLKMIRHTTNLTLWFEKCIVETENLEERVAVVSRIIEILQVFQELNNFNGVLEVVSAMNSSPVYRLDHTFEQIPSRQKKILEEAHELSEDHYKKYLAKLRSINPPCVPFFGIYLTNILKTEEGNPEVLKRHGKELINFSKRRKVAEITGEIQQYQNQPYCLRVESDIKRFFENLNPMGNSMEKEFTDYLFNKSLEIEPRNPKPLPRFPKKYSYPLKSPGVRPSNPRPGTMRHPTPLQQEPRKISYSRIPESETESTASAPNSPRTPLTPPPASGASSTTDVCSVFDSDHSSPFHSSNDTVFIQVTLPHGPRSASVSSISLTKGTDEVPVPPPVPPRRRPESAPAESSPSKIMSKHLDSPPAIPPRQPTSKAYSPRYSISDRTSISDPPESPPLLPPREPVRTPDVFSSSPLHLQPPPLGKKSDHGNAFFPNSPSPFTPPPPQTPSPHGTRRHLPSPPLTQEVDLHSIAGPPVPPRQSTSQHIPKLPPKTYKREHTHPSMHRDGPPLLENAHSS

Homo sapiens [4] = species on record: Homo sapiens; test: Stabilization of N-terminal His10-tagged 15N-labeled recombinant human KRAS G12C/C118S mutant (1 to 169 residues) expressed in Escherichia coli/N-terminal His10-tagged wild-type recombinant human SOS1 catalytic domain (564 to 1049 residues) expressed in Escherichia coli at 1 mM incubated for 30 mins by 2D-NMR analysis
Homo sapiens [5] = species on record: Homo sapiens; test: Stabilization of N-terminal His10-tagged recombinant human KRAS G12C/C118S mutant (1 to 169 residues) expressed in Escherichia coli/Series S C1 sensor chip-immobilized biotinylated N-terminal His10-tagged wild-type recombinant human SOS1 catalytic domain (564 to 1049 residues) expressed in Escherichia coli at 100 to 500 uM measured for 360 secs by SPR analysis; conditions: dose 100-500 µM, time 360.0 sec
Method in brief: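 SOS1cat is immobilized on the chip, and 250 nM KRASG12C_C118S is flowed over with or without test compound. Compound alone at 100, 250 and 500 µM is also injected to gauge unspecific binding to SOS1cat. Buffer injection serves as the blank.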

Homo sapiens [6] = species on record: Homo sapiens; test: Stabilization of N-terminal His10-tagged recombinant human KRAS G12C/C118S mutant (1 to 169 residues) expressed in Escherichia coli/N-terminal His10-tagged wild-type recombinant human SOS1 catalytic domain (564 to 1049 residues) expressed in Escherichia coli by HTRF analysis
Method in brief: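 HTRF equilibrium-binding read-out of KRASG12C_C118S with SOS1cat, detected by fluorescently labelled antibodies including a terbium donor. Signal normalized with DMSO control as 100% and no-SOS1cat wells as 0%. Data are mean ± SD, n = 4.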

[7] = biological target: Son of sevenless homolog 2 (Homo sapiens, UniProt Q07890); test: Inhibition of N-terminal His10-tagged wild-type recombinant human SOS2 catalytic domain (564 to 1043 residues) expressed in Escherichia coli assessed as reduction in KRAS G12C mutant activation preincubated for 10 mins with KRAS followed by SOS2 addition measured after 30 mins in presence of EDA-GTP-DY-647P1 by HTRF analysis
[8] = biological target: T2, Guanine nucleotide exchange factor DBS (Homo sapiens, UniProt O15068); test: Inhibition of human DBS assessed as reduction in CDC42 activation preincubated for 1 min with CDC42 followed by DBS addition measured after 20 mins in presence of EDA-GTP-DY-647P1 by HTRF analysis
T2 sequence (O15068 whole entry): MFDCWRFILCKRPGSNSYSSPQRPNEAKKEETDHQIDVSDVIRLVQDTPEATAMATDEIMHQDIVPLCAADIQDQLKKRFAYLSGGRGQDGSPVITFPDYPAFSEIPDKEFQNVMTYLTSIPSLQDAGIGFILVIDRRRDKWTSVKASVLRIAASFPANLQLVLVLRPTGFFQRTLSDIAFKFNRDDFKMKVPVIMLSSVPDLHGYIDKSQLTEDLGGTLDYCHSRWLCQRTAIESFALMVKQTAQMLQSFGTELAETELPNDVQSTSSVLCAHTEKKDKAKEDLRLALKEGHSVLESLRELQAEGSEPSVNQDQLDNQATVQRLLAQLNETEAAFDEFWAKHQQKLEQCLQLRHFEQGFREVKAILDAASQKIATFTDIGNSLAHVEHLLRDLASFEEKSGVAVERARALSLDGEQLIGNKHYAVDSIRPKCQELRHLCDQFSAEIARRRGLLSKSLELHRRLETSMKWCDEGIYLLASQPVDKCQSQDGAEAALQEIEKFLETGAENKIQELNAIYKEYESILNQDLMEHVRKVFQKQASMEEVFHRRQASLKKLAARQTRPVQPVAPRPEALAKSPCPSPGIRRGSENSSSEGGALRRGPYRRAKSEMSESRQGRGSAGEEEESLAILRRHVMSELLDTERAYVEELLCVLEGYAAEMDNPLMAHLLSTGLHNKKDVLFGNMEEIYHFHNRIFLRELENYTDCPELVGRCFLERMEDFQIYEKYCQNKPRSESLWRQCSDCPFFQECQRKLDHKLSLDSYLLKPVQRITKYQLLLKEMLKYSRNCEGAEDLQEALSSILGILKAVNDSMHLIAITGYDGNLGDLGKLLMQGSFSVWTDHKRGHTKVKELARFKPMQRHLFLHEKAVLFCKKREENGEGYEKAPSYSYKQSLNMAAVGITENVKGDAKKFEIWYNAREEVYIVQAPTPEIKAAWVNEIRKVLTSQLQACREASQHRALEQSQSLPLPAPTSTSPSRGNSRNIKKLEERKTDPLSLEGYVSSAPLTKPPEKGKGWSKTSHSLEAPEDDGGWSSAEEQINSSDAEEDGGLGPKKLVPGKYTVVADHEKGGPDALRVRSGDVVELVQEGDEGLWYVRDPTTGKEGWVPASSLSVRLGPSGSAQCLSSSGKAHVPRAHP

[9] = biological target: Epidermal growth factor receptor (Homo sapiens, UniProt P00533); test: Inhibition of human EGFR using biotin-aminohexyl-AEEEEYFELVAKKK as substrate preincubated for 15 mins followed by substrate/ATP addition measured after 20 mins by FRET assay
[10] = biological target: GTPase KRas (Homo sapiens) (UniProt P01116); test: Stabilization of N-terminal His10-tagged wild-type recombinant human KRAS (1 to 169 residues) expressed in Escherichia coli assessed as change in melting temperature at 100 uM with heating from 25 to 85 degreeC by thermal shift assay
[11] = biological target: T1, Son of sevenless homolog 1 (Homo sapiens); test: Stabilization of N-terminal His10-tagged wild-type recombinant human SOS1 catalytic domain (564 to 1049 residues) expressed in Escherichia coli assessed as change in melting temperature at 100 uM with heating from 25 to 85 degreeC by thermal shift assay
[12] = tested on: GTPase KRas (Homo sapiens), P01116 [G12C]; test: Stabilization of N-terminal GST-tagged recombinant human KRAS G12C mutant (1 to 169 residues) expressed in Escherichia coli assessed as change in melting temperature at 100 uM with heating from 25 to 85 degreeC by thermal shift assay
K562 [13] = test: Antiproliferative activity against human K562 cells assessed as inhibition of cell viability incubated for 72 hrs by Cell Titer Glo assay; assay type: functional, cell-based; conditions: K562, 72 h
Method in brief: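 K-562 cells (wild-type KRAS, sourced from ATCC) were tested for antiproliferative response.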

NCI-H358 = test: Antiproliferative activity against human NCI-H358 cells assessed as inhibition of cell viability incubated for 72 hrs by Cell Titer Glo assay; assay type: functional, cell-based; conditions: NCI-H358, 72 h
Method in brief: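 NCI-H358 cells (KRAS G12C mutant) were sourced from ATCC.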

Calu-1 [14] = test: Antiproliferative activity against human Calu-1 cells assessed as inhibition of cell viability incubated for 72 hrs by Cell Titer Glo assay; assay type: functional, cell-based; conditions: Calu-1, 72 h
K562 [15] = test: Effect on total ERK level in human K562 cells incubated for 60 mins by HTRF analysis; assay type: functional, cell-based
Method in brief: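 K-562 cells (wild-type KRAS) were sourced from ATCC. Cells were incubated with compound for 60 min, and total ERK was quantified alongside pERK.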

Calu-1 [16] = test: Effect on total ERK level in human Calu-1 cells incubated for 24 hrs by HTRF analysis; assay type: functional, cell-based
Method in brief: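 Calu-1 cells carry two KRAS G12C alleles and were sourced from CLS. Total and pERK levels were both analyzed after compound treatment.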

KG-1 = test: Antiproliferative activity against human KG-1 cells assessed as inhibition of cell viability incubated for 72 hrs by Cell Titer Glo assay; assay type: functional, cell-based
THP-1 = test: Antiproliferative activity against human THP-1 cells assessed as inhibition of cell viability incubated for 72 hrs by Cell Titer Glo assay; assay type: functional, cell-based
[17] = biological target: T1, Son of sevenless homolog 1 (Homo sapiens); test: Inhibition of SOS1 in human Calu-1 cells assessed as pERK level incubated for 24 hrs by HTRF analysis relative to control; assay type: cell-based; parameters: scale not given: the % may be the effect or the level left
MOLM-13 = test: Antiproliferative activity against human MOLM-13 cells assessed as inhibition of cell viability incubated for 72 hrs by Cell Titer Glo assay; assay type: functional, cell-based; conditions: MOLM-13, 72 h

SMILES	IC50 [7] [µM]	IC50 [8] [µM]	IC50 [9] [µM]	ΔTm [10] [°C]	ΔTm [11] [°C]	ΔTm [12] [°C]	IC50 (K562 [13]) [µM]	IC50 (NCI-H358) [µM]	also measured
NCc1nn(-c2ccccc2)c2c1CCC2	–	–	–	–	–	–	–	–	Activity [1]: Active; Activity [2]: inactive; Activity [3]: inactive; Activity (Homo sapiens [4]): Active; Activity (Homo sapiens [5]): Active; Activity (Homo sapiens [6]): Active
CNCc1ccccc1-c1csc(C(C)Nc2nc(C)nc3cc(OC)c(OC)cc23)c1 (centres undefined)	> 20	> 20	> 20	-0.67	2.96	-0.57	1.1	2.66	IC50 (Calu-1 [14]): 2.05 µM; Activity (K562 [15]): inactive; Activity (Calu-1 [16]): inactive; Activity (KG-1): Active; Activity (THP-1): Active
C=CC(=O)N1CC(N2CCN(C(=O)CNc3cc(C4(C)CC4)c(Cl)cc3O)CC2)C1	–	–	–	–	–	–	–	–	Activity [17]: 50%
CNCc1ccccc1-c1csc([C@H](C)Nc2nc(C)nc3cc(OC)c(OC)cc23)c1 [BAY-294]	> 20	> 20	> 20	-0.05	0.28	-0.6	7.5	3.39	IC50 (MOLM-13): 7.57 µM
